“Also recorded” adds a separate entry of the source.
Experiments:
[1] = biological target: dpIRE1α* (dephosphorylated IRE1α*) (Homo sapiens, UniProt O75460); test: In vitro determination of dpIRE1α*–inhibitor complex Kdimer; assay type: biochemical; conditions: relative to apo-dpIRE1α*
Summary of the method: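 IRE1α* dephosphorylated overnight at 4 °C with λ-PPase (5:1 molar) in HEPES pH 7.5/NaCl/1 mM MnCl2/DTT/Brij 35; checked by phospho-protein blot. Then titrated two-fold from 2 or 4 μM in Tris pH 7.5 assay buffer; 30 min RT with 50 μM test compound. Alexa647-quencher XBP1 mini-substrate (6 μM final). Fluorescence ex 650/em 665 nm. n=3, mean ± SEM.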

[2] = biological target: IRE1α* (Homo sapiens, UniProt O75460); test: In vitro determination of IRE1α*–inhibitor complex Kdimer; assay type: biochemical; conditions: inhibitor-bound IRE1α*
Chain of IRE1α* (O75460 547-977): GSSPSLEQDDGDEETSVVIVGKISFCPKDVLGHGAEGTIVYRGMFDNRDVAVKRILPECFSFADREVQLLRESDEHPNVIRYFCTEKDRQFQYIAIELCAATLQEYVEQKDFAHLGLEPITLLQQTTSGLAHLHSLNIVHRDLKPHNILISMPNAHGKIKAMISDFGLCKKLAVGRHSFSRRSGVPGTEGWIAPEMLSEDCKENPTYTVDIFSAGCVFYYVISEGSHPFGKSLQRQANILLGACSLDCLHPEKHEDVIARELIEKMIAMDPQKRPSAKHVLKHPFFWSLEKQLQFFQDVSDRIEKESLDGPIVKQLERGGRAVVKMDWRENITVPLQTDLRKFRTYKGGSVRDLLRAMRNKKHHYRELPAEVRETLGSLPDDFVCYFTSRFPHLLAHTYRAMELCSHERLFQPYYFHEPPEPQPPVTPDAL

[3] = test system: XBP1 mRNA splicing; test: XBP1 mRNA splicing in ER-stressed INS-1 cells; assay type: cell-based, rat; conditions: INS-1 cells treated with brefeldin A or thapsigargin and KIRA8
Summary of the method: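 Parental INS-1 cells on poly-D-lysine, grown 48 h. Test compound or DMSO given 1 h before brefeldin A, thapsigargin or DTT. In the sequential format: 10 μM first compound for 30 min, then second compound (0.5 or 1 μM) for 30 min, then 2 mM DTT. Intron-spanning XBP1 RT-PCR, PstI digest, EtBr gel, % spliced. n=3, mean ± SEM; two-tailed t-test versus DTT.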

[4] = test system: mouse splenocytes (C57BL/6); test: Plasma cell differentiation of LPS-treated mouse splenocytes, flow cytometry; assay type: cell-based
Summary of the method: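 Splenocytes cultured 3 days ±1 μg/mL LPS with test compound (20–1.25 μM, two-fold, DMSO 1:2000). Cells stained with LIVE/DEAD near-IR (1:1000, 20 min, ice), then anti-CD19/CD45R/CD138 (15 min, ice), then permeabilized for intracellular XBP1s. Plasmablasts gated as CD19+ B220-low CD138-high; division from vital-dye dilution. n=3, mean ± SEM; one-tailed t-test.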

[5] = test system: mouse splenocytes (C57BL/6); test: ELISA for secreted IgM from LPS-treated splenocytes; assay type: cell-based; conditions: 1 μg/mL LPS for three days, 20 μM-1.25 μM
Summary of the method: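 C57BL/6 splenocytes, red cells lysed, CellTrace Violet-loaded, plated at 2.5 × 10^5 cells/well in complete RPMI; ±1 μg/ml LPS; test compound in two-fold dilutions (20–1.25 μM) from DMSO at 1:2000 final; 3 days, 37 °C, 5% CO2. Supernatant IgM by ELISA: 1 μg/ml goat anti-IgM capture, anti-IgM-HRP (1:3000), TMB, 1 N H2SO4 stop, A450. n=3, mean ± SEM; one-tailed t-test.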

[6] = 1 μg/mL LPS for three days, 20 μM-1.25 μM

Chain of dpIRE1α* (dephosphorylated IRE1α*) (O75460 547-977): as above

With `O=C(Nc1c[nH]nc1-c1nc2ccc(CN3CCOCC3)cc2[nH]1)NC1CC1` [AT9283] the “lowering of Kdimer of dpIRE1α* when complexed to ligand” value [1] was ~ 80 times.
For `NC(=O)Nc1cc(-c2cccc(F)c2)sc1C(=O)N[C@H]1CCCNC1` [AZD7762], the “lowering of Kdimer of dpIRE1α* when complexed to ligand” value [1] was ~ 80 times.
In the case of `Cc1ccc2c(NS(=O)(=O)c3ccccc3Cl)cccc2c1Oc1ncccc1-c1ccnc(N[C@H]2CCCNC2)n1` [KIRA8], the “formation of RNase active dimers / dimerization affinity of IRE1α*” value [2] was “unable to form RNase active dimers at any concentration tested”, the “XBP1 mRNA splicing” value [3] was “completely suppresses; also recorded: almost completely suppressed” and the “XBP1s expression in B cells” value [4, 6] was “reductions”. The “plasma cell differentiation, CD138+” value [4, 6] was “reductions”, the “toxicity to splenocytes” value ([4]; 10 μM and 20 μM KIRA8, LPS, three days) was “cellular toxicity” and the “IgM secretion” value [5] was “reductions”.
